Measured values as given in ChEMBL document CHEMBL5661977, “BI 6727, a Polo-like kinase inhibitor with improved pharmacokinetic profile and broad antitumor activity” (Clin Cancer Res, 2009).
pEC50: −log10 of the molar value. The source made the active and inactive calls. The rule behind the calls is not given here.

Key:
HCT-116 [1] = assay: Antimitotic activity against human HCT-116 cells assessed as inhibition of cell proliferation incubated for 72 hrs by Alamar blue based fluorescence spectrophotometric analysis; format: functional; details: HCT-116, 72 h
Procedure, shortened: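 Cancer cell lines were cultured per supplier instructions and exposed to various inhibitor concentrations for 72 h. Growth was read as Alamar blue conversion by fluorescence. EC50 (50% growth inhibition) was extrapolated from the dose-response curve fit.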

BRO melanoma cell line = assay: Antimitotic activity against human BRO melanoma cell line assessed as inhibition of cell proliferation incubated for 72 hrs by Alamar blue based fluorescence spectrophotometric analysis; format: functional
NCI-H460 [2] = assay: Antimitotic activity against human NCI-H460 cells assessed as accumulation of monopolar spindles at 100 nmol/L incubated for 24 hrs by immunofluorescence analysis; format: functional, cell-based
Procedure, shortened: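 NCI-H460 cells on chamber slides were treated next day for 24 h with inhibitor or 0.1% DMSO vehicle. They were fixed and permeabilized with 4% formaldehyde/Triton X-100 for 5 min at RT, then stained with anti-tubulin and anti-phospho-Ser10 histone H3 (1:500 in PBS/2% BSA) plus DAPI 0.05 µg/mL. Imaged by fluorescence microscopy.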

NCI-H460 [3] = assay: Antimitotic activity against human NCI-H460 cells assessed as cell cycle block in G2-M phase measuring by accumulation of 4N DNA content at 100 nmol/L incubated for 24 hrs by PI staining based flow cytometric analysis; format: functional
Procedure, shortened: (§1)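 Log-phase NCI-H460 cells were treated with 0.1% DMSO or inhibitor (dose series for 24 h; 100 nmol/L time course at 0, 24, 48, 72 h). Cells were fixed in 80% ethanol, permeabilized with 0.25% Triton X-100 for 5 min, then given 0.1% RNase plus 10 µg/mL propidium iodide for 20 min at RT. DNA content was read by flow cytometry.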

NCI-H460 [4] = assay: Antimitotic activity against human NCI-H460 cells assessed as increase in the sub-G1 phase at 100 nmol/L incubated for 48 hrs by PI staining based flow cytometric analysis; format: functional, cell-based; procedure, shortened: as §1
NCI-H460 [5] = assay: Induction of apoptosis in human NCI-H460 cells assessed as conversion of cleaved PRAP protein to fragment at 100 nmol/L incubated for 48 hrs by westernblot analysis; format: functional, cell-based
Procedure, shortened: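 Exponentially growing NCI-H460 cells treated with compound or DMSO control for 24 or 48 h, then harvested. Cleaved PARP fragment detected by Western blot.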

[6] = Half life in Wistar rat at 10 mg/kg, iv by HPLC-MS/MS analysis; format: ADME, organism-based; details: in vivo
Procedure, shortened: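 Male Wistar Crl:WI (Han) rats, n = 4, given a single 5-min i.v. infusion. BI 6727 measured in EDTA plasma at various times after the infusion started, by HPLC-MS/MS with internal standard. Parameters came from noncompartmental analysis. Terminal half-life was taken from the last two time points after i.v. dosing.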

[7] = AUC (0-24hrs) in Wistar rat at 30 mg/kg, po by HPLC-MS/MS analysis; format: ADME, organism-based; details: in vivo
Procedure, shortened: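 Single oral dose to female nude mice or male Wistar rats. EDTA plasma was collected over 24 h and quantified by LC-MS/MS after extraction with internal standard. AUC0-24 was calculated from the concentration-time profile by the trapezoidal rule using noncompartmental analysis.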

[8] = Oral bioavailability in Wistar rat at 30 mg/kg by HPLC-MS/MS analysis; format: ADME, organism-based; details: in vivo
Procedure, shortened: (§2)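 Single oral gavage of BI 6727 suspended in 0.5% hydroxyethyl-cellulose (10 mL/kg) to female nude mice or male Wistar rats. EDTA plasma levels measured over time by HPLC-MS/MS with internal standard. AUC0-24 by trapezoidal rule. Parameters from noncompartmental analysis.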

[9] = Clearance in BomTac:NMRI-Foxn1nu mouse at 35 mg/kg, iv by HPLC-MS/MS analysis; format: ADME, organism-based; details: in vivo
Procedure, shortened: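 Female nude mice, n = 3, single i.v. dose (vehicle 0.1 N HCl diluted with 0.9% NaCl, 10 mL/kg). BI 6727 measured in EDTA plasma at several times by HPLC-MS/MS with internal standard. Parameters came from noncompartmental analysis. Terminal half-life was taken from the last two time points after i.v. dosing.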

[10] = Tmax in BomTac:NMRI-Foxn1nu mouse at 50 mg/kg, po by HPLC-MS/MS analysis; format: ADME, organism-based; details: in vivo; procedure, shortened: as §2
[11] = Oral bioavailability in BomTac:NMRI-Foxn1nu mouse at 50 mg/kg by HPLC-MS/MS analysis; format: ADME, organism-based; details: in vivo; procedure, shortened: as §2
HCT-116 [12] = assay: Antitumor activity against human HCT-116 cells xenografted in BomTac:NMRI-Foxn1nu mouse assessed as T/C at 15 mg/kg, iv administered twice a week upto 6 weeks relative to control; format: functional
Procedure, shortened: (§3)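 Female nude mice bore s.c. HCT 116 (2×10^6 cells), NCI-H460 (1×10^6 cells) or serially transplanted CXB1 tumor pieces. At ~50–100 mm³, mice were randomized into groups of 10 and dosed i.v. (0.1 N HCl/saline) or by gavage (0.5% hydroxyethyl-cellulose) at 10 mL/kg. Calipers read thrice weekly, volume = length×width²×π/6. T/C from median volumes on the last day.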

HCT-116 [13] = assay: Antitumor activity against human HCT-116 cells xenografted in BomTac:NMRI-Foxn1nu mouse assessed as T/C at 50 mg/kg, po administered once a week upto 6 weeks relative to control; format: functional; procedure, shortened: as §3
HCT-116 [14] = assay: Antitumor activity against human HCT-116 cells xenografted in BomTac:NMRI-Foxn1nu mouse assessed as tumor regression at 20 mg/kg, iv administered twice a week on consecutive days; format: functional, organism-based; procedure, shortened: as §3
HCT-116 [15] = assay: Antitumor activity against human HCT-116 cells xenografted in BomTac:NMRI-Foxn1nu mouse assessed as tumor regression at 25 mg/kg, iv administered twice a week on consecutive days; format: functional, organism-based; procedure, shortened: as §3
HCT-116 [16] = assay: Antitumor activity against human HCT-116 cells xenografted in BomTac:NMRI-Foxn1nu mouse assessed as […] in tumor size at 20 mg/kg, iv administered twice a week on consecutive days; format: functional, organism-based
Mus musculus = assay: Antitumor against human CXB1 cells xenografted in BomTac:NMRI-Foxn1nu mouse assessed as suppression in tumor growth at 15 mg/kg, iv administered once a week on consecutive days; format: functional, organism-based; details: CXB1 cell, in the assay text read “twice a week” for “once a week”; procedure, shortened: as §3
HCT-116 [17] = assay: Antitumor activity against human HCT-116 cells xenografted in BomTac:NMRI-Foxn1nu mouse assessed as mitotic index in small intestine at 40 mg/kg, iv; format: functional, organism-based
Procedure, shortened: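 Female nude mice bore s.c. HCT 116 tumors (~200 mm³) and received a single i.v. 40 mg/kg dose or vehicle (n=3 per group per time). Tumor, small intestine and large intestine were taken at 6, 24 and 48 h. Frozen sections were stained for pSer10 histone H3 (immunoperoxidase) or by TUNEL. Positive area was calculated as % of tumor cell area; Student's t test.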

[18] = Drug uptake in human HCT-116 cells xenografted in BomTac:NMRI-Foxn1nu mouse plasma at 35 mg/kg, iv measured after 1 hrs by HPLC-MS/MS analysis; format: ADME, organism-based
Procedure, shortened: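 Female nude mice bearing s.c. HCT 116 xenografts (2 × 10⁶ cells), n = 3 per time point, given a single i.v. dose. Tumor, organs and EDTA plasma collected at 1, 8, 24, 48, 96 and 168 h. Tissue extracts and plasma analysed by HPLC-MS/MS. Tissue nmol/mg converted to nmol/L assuming density 1.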

- pEC50 (HCT-116 [1]): 7.64
- pEC50 (BRO melanoma cell line): 7.96
- half-life [6]: 54 h
- AUC(0-t) [7]: 34 µM·h
- bioavailability [8]: 55%
- clearance [9]: 10 mL/min/kg
- Tmax [10]: 1.7 h
- bioavailability [11]: 41%
- concentration at 1 h [18]: 7 µM
SMILES: CC[C@@H]1C(=O)N(C)c2cnc(Nc3ccc(C(=O)N[C@H]4CC[C@H](N5CCN(CC6CC6)CC5)CC4)cc3OC)nc2N1C(C)C [VOLASERTIB]
- Activity (NCI-H460 [2]): Active
- Activity (NCI-H460 [3]): Active
- Activity (NCI-H460 [4]): Active
- Activity (NCI-H460 [5]): Active
- T/C (HCT-116 [12]): 1%
- T/C (HCT-116 [13]): 2%
- Activity (HCT-116 [14]): Active
- Activity (HCT-116 [15]): Active
- Activity (HCT-116 [16]): Active
- Activity (Mus musculus): Active
- Activity (HCT-116 [17]): inactive
